Measured values from ChEMBL document CHEMBL5149988, “Structure-Based Design of Selective Salt-Inducible Kinase Inhibitors” (J Med Chem, 2021).

Assay: Metabolic stability in Sprague-Dawley rat liver microsomes assessed as parent compound remaining incubated for 1 hrs by HPLC analysis
Assay type: ADME, Microsome
Details: read-out: Stability
Method in brief: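 Rat (Sprague-Dawley) activated liver microsome mix; compound incubated at 37 °C and sampled at 0, 15, 30 and 60 min. Unmetabolized parent quantified by HPLC.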

SMILES: CNc1ncc2cc(-c3ccc(-c4ncccc4F)cc3Cl)c(=O)n(C[C@H]3OC[C@H](N)CO3)c2n1
- remaining at 1 h: > 90%
